Measurements from ChEMBL document CHEMBL1133178, “Synthesis and evaluation of "AZT-HEPT", "AZT-pyridinone", and "ddC-HEPT" conjugates as inhibitors of HIV reverse transcriptase” (J Med Chem, 2000).
pEC50: −log10 of the molar value.

Assays:
[1] = target: Human immunodeficiency virus type 1 reverse transcriptase (Human immunodeficiency virus 1) (UniProt Q72547); assay: Cytotoxic concentration which reduces the cell viability of HIV-1 LAI infected T4 lymphoblastoid CEM-SS cells by 50%; format: functional, cell-based
[2] = Effective concentration required to achieve 50% inhibition of HIV-1 IIIB multiplication in PBM (peripheral blood mononuclear) cells; format: functional, Homo sapiens
[3] = tested on: MT4; assay: Cytotoxic concentration which reduces the cell viability of HIV-1 IIIB infected T4 lymphoblastoid MT-4 cells by 50%; format: functional; details: Homo sapiens
Outline: (§1)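 Cytotoxicity was run in parallel, in the same experiment, on uninfected, compound-treated MT-4 or CEM-SS cells cultured 5 days. Viability was measured by MTT reduction to formazan (OD 540 nm). CC50 is the concentration reducing viability by 50%, calculated by median-effect analysis; means of duplicates.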

[4] = tested on: MT4; assay: Effective concentration required to achieve 50% inhibition of HIV-1 IIIB multiplication in hT4 lymphoblastoid MT-4 cells using MTT assay; format: functional, cell-based; details: Homo sapiens
Outline: (§2)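 MT-4 cells infected with 50 TCID50 of HIV-1 IIIB; 30 min adsorption, free virus washed off, then cultured with a range of compound concentrations for 5 days. Protection from virus-induced cytopathogenicity was read by MTT reduction (OD 540 nm). EC50 taken from a median-effect plot of dose-effect data; means of duplicate experiments.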

[5] = (§3) Cytotoxic concentration which reduces the cell viability of HIV-1 IIIB infected PBM (peripheral blood mononuclear) cells; format: functional; details: Homo sapiens
[6] = tested on: CEM-SS; assay: Effective concentration required to achieve 50% inhibition of HIV-1 181C (nevirapine-resistant HIV-1) multiplication in CEM-SS cells.; format: functional, cell-based; details: Homo sapiens
Outline: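 CEM-SS cells infected with 100 TCID50 of nevirapine-resistant HIV-1, 30 min adsorption, then washed to remove free virus. Cultured with a range of compound concentrations for 5 days. Virus production read as reverse transcriptase activity of virions released into culture supernatants. EC50 taken from a computer-generated median effect plot of dose-effect data; means of duplicate experiments.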

[7] = Effective concentration required to achieve 50% inhibition of HIV-2 D194 multiplication in PBM (peripheral blood mononuclear) cells; format: functional, Homo sapiens
[8] = Effective concentration. required to achieve 50% inhibition of HIV-2 D194 multiplication in PBM (peripheral blood mononuclear) cells; format: functional, Homo sapiens
[9] = tested on: MT4; assay: Cytotoxic concentration. which reduces the cell viability of […] T4 lymphoblastoid MT-4 cells by 50%; format: functional; details: Homo sapiens; outline: as §1
[10] = target: Human immunodeficiency virus type 1 reverse transcriptase (Human immunodeficiency virus 1) (UniProt Q72547); assay: Cytotoxic conc. which reduces the cell viability of HIV-1 LAI infected T4 lymphoblastoid CEM-SS cells by 50%; format: functional, cell-based
[11] = tested on: MT4; assay: Cytotoxic conc. which reduces the cell viability of […] T4 lymphoblastoid MT-4 cells by 50%; format: functional; details: Homo sapiens; outline: as §1
[12] = Effective conc. required to achieve 50% inhibition of HIV-2 D194 multiplication in PBM (peripheral blood mononuclear) cells; format: functional, Homo sapiens
[13] = Effective conc. required to achieve 50% inhibition of HIV-1 IIIB multiplication in PBM (peripheral blood mononuclear) cells; format: functional, Homo sapiens
[14] = concentration of compound which reduces the cell viability by 50% against PBM (peripheral blood mononuclear) cells infected with HIV-1 IIIB cells.; format: functional; details: Homo sapiens
[15] = tested on: MT4; assay: as §3; format: functional, cell-based; details: Homo sapiens
[16] = tested on: MT4; assay: Effective concentration. required to achieve 50% inhibition of HIV-1 IIIB multiplication in hT4 lymphoblastoid MT-4 cells using MTT assay; format: functional, cell-based; details: Homo sapiens; outline: as §2

Row | pEC50 [2] | pEC50 [7] | SMILES | CC50 [1] | CC50 [3] | pEC50 [4] | CC50 [5] | further results
1 |  |  | CCc1c(C)nc(O)c(NC(=O)CCCCCCCCC(=O)O)c1Cc1cc(C)cc(C)c1 | > 10 µM |  |  |  | 
2 |  |  | CCc1c(C)nc(O)c(N)c1Cc1cc(C)cc(C)c1 | > 10 µM |  |  |  | 
3 |  |  | CCc1c(C)nc(O)c(NC(=O)CCCCCCCCC(=O)OC)c1Cc1cc(C)cc(C)c1 | > 10 µM |  |  |  | 
4 |  |  | CCc1c(C)nc(O)c(NC(=O)CNC(=O)CN)c1Cc1cc(C)cc(C)c1 | > 100 µM |  |  |  | 
5 | 5.54 | 5.33 | NCCCCCCCCCCCCNc1ccn(C2CCC(CO)O2)c(=O)n1 (configuration not stated) | 48 µM | > 100 µM | 4.00 | 61 µM | 
6 | < 4.00 |  | COC(=O)CCc1cn(C2CC(N=[N+]=[N-])C(CO)O2)c(=O)[nH]c1=O (configuration not stated) | > 100 µM |  | < 4.00 | > 100 µM | pEC50 [8]: < 4.00; CC50 [9]: > 100 µM
7 |  |  | Cc1cn([C@H]2C[C@H](N=[N+]=[N-])[C@@H](CO)O2)c(=O)[nH]c1=O [ZIDOVUDINE] |  |  | 7.70 | 75 µM | CC50 [10]: > 100 µM; CC50 [11]: > 100 µM; pEC50 [12]: 8.22; pEC50 [13]: 9.00
8 | < 4.00 | < 4.00 | [N-]=[N+]=NC1CC(n2cc(CCC(=O)NCCCCN)c(=O)[nH]c2=O)OC1CO (configuration not stated) | > 100 µM | > 100 µM |  | > 100 µM | pEC50 [16]: < 4.00
9 |  |  | Nc1ccn([C@H]2CC[C@@H](CO)O2)c(=O)n1 [ZALCITABINE] |  |  | 5.62 | 10 µM | CC50 [10]: 34 µM; CC50 [11]: > 100 µM; pEC50 [12]: 7.15; pEC50 [13]: 7.80
10 | 4.40 | < 4.00 | Cc1cn(C2CC(N=[N+]=[N-])C(CO)O2)c(=O)n(CCC(=O)NCCCCCCCCCCN)c1=O (configuration not stated) | 60 µM | > 100 µM | < 4.00 | 80 µM | 
11 |  |  | CCc1c(C)nc(O)c(NC(=O)CCCC(=O)O)c1Cc1cc(C)cc(C)c1 | 28 µM |  |  |  | 
12 | < 4.00 | < 4.00 | COC(=O)CCCNC(=O)CCc1cn(C2CC(N=[N+]=[N-])C(CO)O2)c(=O)[nH]c1=O (configuration not stated) | > 100 µM | 75 µM | < 4.00 | > 100 µM | 
13 |  |  | CCc1c(C)nc(O)c(NC(=O)CCCC(=O)OC)c1Cc1cc(C)cc(C)c1 | > 100 µM |  |  |  | 
14 |  |  | CCc1c(C)nc(O)c(NC(=O)CCCCCCCCCNC(=O)OC(C)(C)C)c1Cc1cc(C)cc(C)c1 | > 10 µM |  |  |  | 
15 | 4.12 | 4.17 | [N-]=[N+]=NC1CC(n2cc(CCC(=O)NCCCCCCCCCCN)c(=O)[nH]c2=O)OC1CO (configuration not stated) | 38 µM | 60 µM | < 4.00 | 77 µM | 
16 |  |  | CCc1c(C)nc(O)c(NC(=O)CCCCCCCCCN)c1Cc1cc(C)cc(C)c1 | > 66 µM |  |  |  | 
17 |  |  | CCc1c(C)nc(O)c(NC(=O)CNC(=O)CNC(=O)OC(C)(C)C)c1Cc1cc(C)cc(C)c1 | > 100 µM |  |  |  | 
18 | 5.68 | 5.10 | CCOC(=O)CCn1c(=O)c(C)cn(C2CC(N=[N+]=[N-])C(CO)O2)c1=O (configuration not stated) | > 100 µM | > 100 µM | 5.37 | > 100 µM | 

Row | SMILES | pEC50 [2] | pEC50 [7] | CC50 [1] | CC50 [3] | pEC50 [4] | CC50 [5] | further results
19 | CCc1c(Sc2cc(C)cc(C)c2)n(CCCCC(=O)NCCCCCCCCCCCCNc2ccn(C3CCC(CO)O3)c(=O)n2)c(=O)[nH]c1=O (configuration not stated) | 6.34 |  | > 25 µM | > 10 µM | 5.21 | > 10 µM | pEC50 [6]: 6.28
20 | CCc1c(Sc2cc(C)cc(C)c2)n(CCCCC(=O)OC)c(=O)[nH]c1=O | 6.74 | < 4.48 | > 33 µM | > 10 µM | 6.48 | > 33 µM | pEC50 [6]: < 4.48
21 | CCc1c(Sc2cc(C)cc(C)c2)n(CCCCC(=O)NCCCCNC(=O)CCc2cn(C3CC(N=[N+]=[N-])C(CO)O3)c(=O)[nH]c2=O)c(=O)[nH]c1=O (configuration not stated) | 5.37 | < 4.30 | > 55 µM | > 10 µM | < 5.00 | > 50 µM | pEC50 [6]: < 4.30
22 | CCc1c(Sc2cc(C)cc(C)c2)n(CCCCC(=O)NCCCCCCCCCCNC(=O)CCc2cn(C3CC(N=[N+]=[N-])C(CO)O3)c(=O)[nH]c2=O)c(=O)[nH]c1=O (configuration not stated) | 5.29 | < 4.60 | > 25 µM | 10 µM |  |  | CC50 [14]: > 25 µM; pEC50 [15]: < 5.00; pEC50 [6]: < 4.60
23 | CCc1c(Sc2cc(C)cc(C)c2)n(CCCCC(=O)NCCCCCCCCCCNC(=O)CCn2c(=O)c(C)cn(C3CC(N=[N+]=[N-])C(CO)O3)c2=O)c(=O)[nH]c1=O (configuration not stated) | 5.26 | < 4.60 | > 25 µM | > 10 µM | < 5.00 | > 25 µM | pEC50 [6]: 4.64
